From paper PMC5107128 (Pharmacological research, 2016)

Legend:
[1] = target: MT1-MMP (Homo sapiens, UniProt P50281); test: MT1-MMP activity assay; assay type: cell-based; conditions: WM266-4 cells, 0.32 µM, overnight
How it was run: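 WM266-4 cells treated overnight with test compound (0.32 µM final). Comparators were a neutralizing antibody (1 μg/ml), recombinant MT1-MMP (0.5 μg/ml) or shMT1-MMP expression. Membranes extracted by three freeze-thaw cycles, sonicated, pelleted (30 min, 13 000 g, 4°C) and resuspended in PBS. Equal protein incubated with fluorogenic substrate Mca-PLGL-Dap(Dnp)-AR-NH2; fluorescence read at Ex/Em […].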

[2] = test system: MMP2; test: Gelatin zymography of conditioned medium; assay type: cell-based, human; conditions: WM266-4 cells, 0.32 µM
How it was run: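 WM266-4 cells were treated with 0.32µM test compound or DMSO, and serum-free conditioned medium was collected. Medium was concentrated on a 30K cutoff device, and 10 μg protein was run on 8% SDS-PAGE containing 2 mg/ml gelatin. Gels were washed in 2.5% Triton X-100, then incubated overnight at 37°C in 50 mM Tris-HCl, 5 mM CaCl2, 0.1% Triton X-100, pH 7.8. Gels were Coomassie R250-stained 45 min, then destained.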

[3] = test system: melanoma cell lines; test: Cell proliferation assay; assay type: cell-based, human
How it was run: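 Crystal violet growth assay. Melanoma cells were kept in DMEM with 10% FCS, 1% glutamine and 1% penicillin-streptomycin. They were seeded at 16,000/cm2 in triplicate and treated with 0.32 µM test compound or DMSO vehicle. shMT1-MMP WM266-4 cells received recombinant MMP2 at 25ng/ml. At each time point cells were fixed in 10% buffered formalin and stained with crystal violet. Growth is expressed relative to controls.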

[4] = test system: WM266-4 cells; test: Scratch migration assay; assay type: cell-based, human
[5] = test system: WM266-4 cells; test: Transwell Matrigel invasion assay; assay type: cell-based, human
How it was run: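 25 × 10^4 WM266-4 cells in suspension were treated with 0.16 or 0.32µM test compound; shMT1-MMP cells got recombinant MMP2 at 25ng/ml. Cells were placed in 8-µm-pore inserts, uncoated or coated with growth-factor-reduced Matrigel, with DMEM plus 5% FBS below. After 24 h, cells on the bottom membrane were fixed in 4% formaldehyde and stained with Coomassie. Stain was extracted in 10% acetic acid and read at […], in triplicate. Invasion % = Matrigel/control insert × 100.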

[6] = test system: RAC1; test: RAC1 activity assay; assay type: cell-based, human; conditions: WM266-4 cells, 0.32 µM, 24 hours
How it was run: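 Cells at 70% confluency were serum-starved in DMEM with 0.5% serum for 24 h, then serum-free for a further 24 h. They were lysed in the G-LISA kit buffer. Equal protein amounts were added to Rac1-GTP-binding wells, and active RAC1 was read at OD 490 nm.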

[7] = test system: WM266-4 cells; test: Orthotopic melanoma model: WM266-4 cells intradermally in NOD/SCID mice; assay type: in vivo
How it was run: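 Male NOD/SCID mice (5–8 weeks) received 2 × 10^6 luciferase-transduced WM266-4 cells intradermally in dorsal flanks (9 control, 18 treated tumors). Dosing began at about 120 mm3 mean tumor volume: 25 mg/Kg once daily subcutaneously, from 7.5 mg/ml in sterile PBS, filter-sterilized. Tumor volume taken as (w2 × l) × 0.52 and normalized to time 0. Primary tumors resected at day 42. Lung bioluminescence checked twice weekly. Lungs/thymi S100-stained at 30 weeks post-surgery.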

[8] = test system: other MMPs; conditions: cited from earlier work
[9] = cited from earlier work
[10] = cited from earlier work; remark: listed apart in the source
[11] = target: T1, MMP2 (Homo sapiens, UniProt P08253); conditions: cited from earlier work
T1 sequence (P08253 110-660): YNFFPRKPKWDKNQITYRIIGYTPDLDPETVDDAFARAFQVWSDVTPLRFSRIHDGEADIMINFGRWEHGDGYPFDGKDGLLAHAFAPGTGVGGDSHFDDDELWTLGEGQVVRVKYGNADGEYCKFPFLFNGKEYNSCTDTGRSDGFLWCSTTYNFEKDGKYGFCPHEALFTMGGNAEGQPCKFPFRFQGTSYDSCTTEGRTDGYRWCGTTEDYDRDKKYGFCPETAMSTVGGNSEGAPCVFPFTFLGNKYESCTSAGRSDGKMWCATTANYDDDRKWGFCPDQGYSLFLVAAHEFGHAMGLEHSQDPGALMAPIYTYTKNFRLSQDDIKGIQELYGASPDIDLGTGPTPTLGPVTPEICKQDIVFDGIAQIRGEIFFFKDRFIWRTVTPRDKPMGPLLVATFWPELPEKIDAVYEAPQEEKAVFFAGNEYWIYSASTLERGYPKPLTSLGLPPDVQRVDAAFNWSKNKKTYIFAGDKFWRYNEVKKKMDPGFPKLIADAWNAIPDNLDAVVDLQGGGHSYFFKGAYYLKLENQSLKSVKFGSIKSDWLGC

[12] = test system: prostate cancer; conditions: cited from earlier work
[13] = WM266-4 cells, recombinant MMP2 25ng/ml

With `Nc1ccc(Oc2ccc(S(=O)(=O)CC3CS3)cc2)cc1` (stereo not shown) [ND-322] as the molecule, how does the MT1-MMP activity [1] read?
The MT1-MMP activity was “as effective as antibody neutralization and knockdown”.

What about the “MMP2 activation by gelatin zymography” value [2] of the same molecule?
Its value is “inhibited MMP2 activation”.

And the “cell growth of several melanoma cell lines” value ([3]; 0.32 µM)?
The value was “inhibited cell growth”.

What about the “motility (migration) of WM266-4 melanoma cells” value ([4]; 0.16 and 0.32 µM, dose dependent) of the same molecule?
Its value is “inhibited significantly”.

What about the “invasion capacity of WM266-4 melanoma cells” value ([5]; 0.16 and 0.32 µM, 24 hours, dose dependent) of the same molecule?
Its value is “inhibited significantly”.

And the “activity of the small GTPase RAC1” value [6]?
The value was “reduce the activity”.

And the “tumor growth compared to controls” value ([7]; 25 mg/Kg/day subcutaneously, NOD/SCID mice)?
Its value is “reduced tumor growth significantly”.

And the “body weight over time” value ([7]; 25 mg/Kg/day, NOD/SCID mice)?
Its value is “maintained their weight”.

And the tolerability of treatment ([7]; 25 mg/Kg/day, NOD/SCID mice)?
Its tolerability of treatment is “well tolerated”.

What about the “mice presenting with tumor cells in the lungs (lung metastasis)” value ([7]; 30 weeks post-surgery, control animals 90%) of the same molecule?
The value was 40%.

What about the “inhibition of other MMPs” value [8] of the same molecule?
Its value is “does not inhibit or poorly inhibits”.

And the “crossing of the blood/brain barrier” value [9]?
The value was “cross the blood/brain barrier”.

And the “tolerability in a model of wound healing” value [10]?
The value was “well tolerated”.

For “TIMP1: tissue inhibitor of matrix metalloproteinase (TIMP)1”, which “residence time bound to MMP2” value [11] is on record?
The value was 6.9 min.

For `O=S(=O)(CC1CS1)c1ccc(Oc2ccccc2)cc1` (stereo not shown) [SB-3CT, reference compound], which “crossing of the blood/brain barrier” value [9] is on record?
The value was “cross the blood/brain barrier”.

And the “bone metastasis in a xenograft model of prostate cancer” value [12]?
The value was “effectively prevent bone metastasis”.

B1: recombinant active MMP2: recombinant active MMP2 added to cells at 25ng/ml (protein, UniProt P08253 110-660, looked up)
72 kDa type IV collagenase: T1 sequence (P08253 110-660)
What does the source list for B1?
rescue of cell growth in cells expressing shMT1-MMP [3, 13]: did not rescue cell growth; rescue of cell motility in cells expressing shMT1-MMP ([4]; WM266-4 cells, recombinant MMP2 25ng/ml, 24 hours): rescued; rescue of cell invasion in cells expressing shMT1-MMP [5, 13]: rescued
